EPA's CvTdb concentration-time database

What was measured:
Rat [1] = assay: concentration in plasma after dosing; settings: 0.5 h; dosed: Primidone; 130 mg/kg; oral; Male; Harlan Sprague Dawley
Rat [2] = assay: concentration in plasma after dosing; settings: 1.5 h; dosed: Primidone; 30 mg/kg; oral; Male; F344
Rat [3] = assay: concentration in plasma after dosing; settings: 6 h; dosed: Primidone; 130 mg/kg; oral; Female; F344
Rat [4] = assay: concentration in plasma after dosing; settings: 0.5 h; dosed: Primidone; 80 mg/kg; oral; Female; F344
Rat [5] = assay: concentration in plasma after dosing; settings: 3 h; dosed: Primidone; 80 mg/kg; oral; Female; F344
Rat [6] = assay: concentration in plasma after dosing; settings: dosed: 2-Hydroxy-4-methoxybenzophenone, 250 mg/kg, oral, Female, F344
Rat [7] = assay: concentration in plasma after dosing; settings: dosed: 2-Hydroxy-4-methoxybenzophenone, 500 mg/kg, oral, Male, F344
Rat [8] = assay: concentration in plasma after dosing; settings: 6 h; dosed: 2-Hydroxy-4-methoxybenzophenone; 500 mg/kg; oral; Male; F344
Rat [9] = assay: concentration in plasma after dosing; settings: dosed: 2-Hydroxy-4-methoxybenzophenone, 250 mg/kg, oral, Female, F344; remark: listed apart in the source
Rat [10] = assay: concentration in plasma after dosing; settings: 4 h; dosed: 2-Hydroxy-4-methoxybenzophenone; 500 mg/kg; oral; Male; F344
Rat [11] = assay: concentration in plasma after dosing; settings: dosed: Methyleugenol, 37 mg/kg, oral, Female, F344/N
Rat [12] = assay: concentration in plasma after dosing; settings: dosed: Methyleugenol, 37 mg/kg, iv, Female, F344
Rat [13] = assay: concentration in plasma after dosing; settings: dosed: Methyleugenol, 37 mg/kg, oral, Male, F344/N
Rat [14] = assay: concentration in plasma after dosing; settings: dosed: Methyleugenol, 37 mg/kg, oral, Male, F344/N; remark: listed apart in the source
Hamster = assay: concentration in plasma after dosing; settings: dosed: 2,4-Dichlorophenoxyacetic acid, 8.0 mg/kg, iv, Male, Syrian Golden
Summary of the method: (§1)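 Points were largely digitised from plot screenshots with WebPlotDigitizer or otherwise copied from tables, and they remain in the units each source reported. They come from published in vivo toxicokinetic studies and two structured collections. Sampling and analytical methods follow each source and were often not reported.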

Rat [15] = assay: concentration in plasma after dosing; settings: 12 h; dosed: alpha-Thujone; 25 mg/kg; oral; Male; Harlan Sprague Dawley
Rat [16] = assay: concentration in brain after dosing; settings: 2 min; dosed: alpha-Thujone; 50 mg/kg; oral; Male; Harlan Sprague Dawley
Rat [17] = assay: concentration in brain after dosing; settings: 6 h; dosed: alpha-Thujone; 25 mg/kg; oral; Male; Harlan Sprague Dawley
Rat [18] = assay: concentration in plasma after dosing; settings: 5 min; dosed: alpha-Thujone; 50 mg/kg; oral; Female; Harlan Sprague Dawley
Rat [19] = assay: concentration in plasma after dosing; settings: 0.5 h; dosed: alpha-Thujone; 50 mg/kg; oral; Female; Harlan Sprague Dawley
Rat [20] = assay: concentration in brain after dosing; settings: 3 h; dosed: alpha-Thujone; 50 mg/kg; oral; Female; Harlan Sprague Dawley
Rat [21] = assay: concentration in brain after dosing; settings: 5 min; dosed: alpha-Thujone; 25 mg/kg; oral; Male; Harlan Sprague Dawley
Rat [22] = assay: concentration in plasma after dosing; settings: 1.5 h; dosed: alpha-Thujone; 50 mg/kg; oral; Female; Harlan Sprague Dawley
Rat [23] = assay: concentration in plasma after dosing; settings: 0.5 h; dosed: alpha-Thujone; 50 mg/kg; oral; Female; Harlan Sprague Dawley; remark: listed apart in the source
Rat [24] = assay: concentration in brain after dosing; settings: 3 h; dosed: alpha-Thujone; 25 mg/kg; oral; Female; Harlan Sprague Dawley
human = assay: concentration in blood after dosing; settings: dosed: trichloroethylene, 100 ppm, inhalation, duration: 6 hr, male
Summary of the method: as §1

Rat [25] = assay: concentration in brain after dosing; settings: 6 h; dosed: Perfluorohexane-1-sulphonic acid – potassium salt; 16 mg/kg; oral; Female; Harlan Sprague Dawley
Rat [26] = assay: concentration in kidney after dosing; settings: 48 h; dosed: Perfluorohexane-1-sulphonic acid – potassium salt; 16 mg/kg; oral; Female; Harlan Sprague Dawley
Rat [27] = assay: concentration in brain after dosing; settings: 6 h; dosed: Perfluorohexane-1-sulphonic acid – potassium salt; 16 mg/kg; oral; Female; Harlan Sprague Dawley; remark: listed apart in the source
Rat [28] = assay: concentration in plasma after dosing; settings: dosed: Perfluorohexane-1-sulphonic acid – potassium salt, 4 mg/kg, oral, Male, F344
Rat [29] = assay: concentration in liver after dosing; settings: 24 h; dosed: Perfluorohexane-1-sulphonic acid – potassium salt; 16 mg/kg; oral; Female; Harlan Sprague Dawley
Rat [30] = assay: concentration in plasma after dosing; settings: dosed: Perfluorohexane-1-sulphonic acid – potassium salt, 4 mg/kg, oral, Male, F344; remark: listed apart in the source
Rat [31] = assay: concentration in liver after dosing; settings: 192 h; dosed: Perfluorohexane-1-sulphonic acid – potassium salt; 16 mg/kg; oral; Female; Harlan Sprague Dawley
Rat [32] = assay: concentration in plasma after dosing; settings: dosed: Pyridine, 5 mg/kg, oral, Male, F344

CCC1(c2ccccc2)C(=O)NCNC1=O [Primidone]
Settings | concentration in plasma [µg/mL]
Rat [1] | 47.9
Rat [2] | 14
Rat [3] | 74.3
Rat [4] | 40.3
Rat [5] | 59.3

O=C(c1ccccc1)c1ccc(O)cc1O [2,4-Dihydroxybenzophenone]
Settings | concentration in plasma [µg/mL]
Rat [6], 3 h | 0.148
Rat [6], 10 min | 0.119
Rat [7], 0.5 h | 0.162
Rat [7], 12 h | 0.148
Rat [9], 0.25 h | 0.473
Rat [9], 4 h | 0.068

Settings | concentration in plasma [µg/mL]
Rat [8] | 0.285
Rat [10] | 0.181

C=CCc1ccc(OC)c(OC)c1 [Methyleugenol]
Settings | concentration in plasma [µg/mL]
Rat [11], 4 h | 0.00995
Rat [11], 5 min | 0.173
Rat [12], 3 h | 0.158
Rat [12], 5 min | 28.9
Rat [13], 6 h | 0.0111
Rat [13], 10 min | 0.176
Rat [14], 0.5 h | 0.0449
Rat [14], 4 h | 0.0127

O=C(O)COc1ccc(Cl)cc1Cl [2,4-Dichlorophenoxyacetic acid]
Hamster
Settings | concentration in plasma [µg/mL]
5 min | 55.3
40 min | 3.09

CC(C)[C@]12CC(=O)[C@H](C)[C@H]1C2 [alpha-Thujone]
Settings | concentration in brain [ng/g] | concentration in plasma [ng/mL]
Rat [15] | – | 20.5
Rat [16] | 23.4 | –
Rat [17] | 28.2 | –
Rat [18] | – | 2120
Rat [19] | – | 433
Rat [20] | 416 | –
Rat [21] | 1220 | –
Rat [22] | – | 560
Rat [23] | – | 475
Rat [24] | 556 | –

OCC(Cl)(Cl)Cl [trichloroethanol]
human
Settings | concentration in blood [µg/mL]
0 h | 4.78
18 h | 1.17
24 h | 3.43
42 h | 2.78
48 h | 6.47
66 h | 5.22
72 h | 10.8
90 h | 7.86

O=S(=O)([O-])C(F)(F)C(F)(F)C(F)(F)C(F)(F)C(F)(F)C(F)(F)F.[K+] [Perfluorohexane-1-sulphonic acid – potassium salt]
Settings | concentration in brain [ng/g] | concentration in kidney [ng/g] | concentration in liver [ng/g]
Rat [25] | 1100 | – | –
Rat [26] | – | 12000 | –
Rat [27] | 1090 | – | –
Rat [29] | – | – | 29500
Rat [31] | – | – | 1580

concentration in plasma [ng/mL]
Settings | 1 h | 6 h | 24 h | 192 h | 864 h
Rat [28] | – | 28700 | – | 19100 | –
Rat [30] | 23200 | – | 28900 | – | 9040

c1ccncc1 [Pyridine]
Rat [32]
Settings | concentration in plasma [µg/mL]
0.5 h | 3.09
6 h | 1
